Data set [1] addresses Speckle-type POZ protein (Homo sapiens) (UniProt O43791). Briefly: Binding affinity to recombinant N-terminal GST/His-tagged MATH binding domain SPOP (unknown origin) expressed in Escherichia coli BL21 (DE3) assessed as change in melting temperature at 10 fold compound incubated for 15 mins by nano differential scanning fluorimetry (reference value: -1.7 degreeC).
Data set [2] concerns A498. Briefly: Antiproliferative activity against human A498 cells assessed as reduction in cell viability at 30 uM incubated for 72 hrs by MTT assay relative to control. The data set is classed as functional. To be noted: A498, 72 h. In a few lines: (§1)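 MTT read-out. Cells seeded at 1,000-2,200/well, grown 12 hr at 37 °C, then compound added for 72 hr. MTT for 4 hr, formazan dissolved in DMSO, absorbance at 490 nm. Untreated-cell OD taken as 100% proliferation; inhibition reported at 30 μM.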

Data set [3] has as its system OS-RC-2. The experiment in a line: Antiproliferative activity against human OS-RC2 cells assessed as reduction in cell viability at 30 uM incubated for 72 hrs by MTT assay relative to control. The data set is classed as functional. To be noted: OS-RC-2, 72 h. In a few lines: as §1
Data set [4] has as its system A498. Briefly: Antiproliferative activity against human A498 cells assessed as reduction in cell viability incubated for 72 hrs by MTT assay. The data set is classed as functional, cell-based. To be noted: A498, 72 h. In a few lines: (§2)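 MTT read-out. Cells seeded at 1,000-2,200/well, grown 12 hr at 37 °C before compound, then exposed 72 hr. MTT for 4 hr, formazan dissolved in DMSO, A490 read. Untreated cells = 100% proliferation. IC50 quantitated; mean ± SD, n = 3.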
Background: Tetrazolium assays rely on reduction of a dye to a coloured formazan, in cell work by metabolically active cells.

Data set [5] relates to OS-RC-2. The experiment in a line: Antiproliferative activity against human OS-RC2 cells assessed as reduction in cell viability incubated for 72 hrs by MTT assay. To be noted: OS-RC-2, 72 h. The data set is classed as functional, cell-based. The procedure, abridged:
as §2

Data set [6] concerns the target Speckle-type POZ protein (Homo sapiens) (UniProt O43791). Briefly: Binding affinity to recombinant N-terminal GST/His-tagged MATH binding domain SPOP (unknown origin) expressed in Escherichia coli BL21 (DE3) assessed as change in melting temperature at 20 fold compound incubated for 15 mins by nano differential scanning fluorimetry (reference value: -3.8 degreeC). For orientation: Differential scanning fluorimetry follows unfolding on heating by fluorescence.

Data set [7] has the same target. Briefly: Inhibition of SPOP signalling in human OS-RC2 cells assessed as accumulation of PTEN at 5 to 15 uM incubated for 12 hrs by Western blot analysis. The data set is classed as cell-based. (A western blot detects proteins with antibodies after separation by electrophoresis.)
The target is the same in data set [8]. The experiment in a line: Binding affinity to recombinant N-terminal GST/His-tagged SPOP (unknown origin) MATH binding domain expressed in Escherichia coli BL21 (DE3) assessed as change in melting temperature at 5 fold compound by SYPRO Orange dye based differential scanning fluorimetry (reference value: -1.7 degreeC).
Data set [9] can be described thus: Solubility of compound in cell culture medium in presence of 0.2 % DMSO. Format: physicochemical. The procedure, abridged: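 Solubility determined in cell culture medium containing 0.2% DMSO.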
Data set [10] deals with A498. Briefly: Inhibition of colony formation in human A498 cells at 1 to 5 uM incubated for 12 days by crystal violet dye based assay. The data set is classed as functional, cell-based. The procedure, abridged:
(§3)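 Cells seeded at 1,000/well, grown 12 days at 37 °C, 5% CO2, medium renewed every 3 days. Fixed with 10% acetic acid/10% methanol for 15 min, stained with 1% crystal violet for 10 min.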

Data set [11] concerns OS-RC-2. The experiment in a line: Inhibition of colony formation in human OS-RC2 cells at 1 to 5 uM incubated for 12 days by crystal violet dye based assay. Format: functional, cell-based. In a few lines:
as §3

Data set [12] concerns the target Speckle-type POZ protein (Homo sapiens) (UniProt O43791). The experiment in a line: Binding affinity to recombinant N-terminal GST/His-tagged SPOP (unknown origin) MATH binding domain expressed in Escherichia coli BL21 (DE3) assessed as change in melting temperature at 1 fold compound by SYPRO Orange dye based differential scanning fluorimetry (reference value: -1.7 degreeC).

Data set [13] shares this target. Briefly: Binding affinity to recombinant N-terminal GST/His-tagged SPOP (unknown origin) MATH binding domain expressed in Escherichia coli BL21 (DE3) assessed as change in melting temperature at 10 fold compound by SYPRO Orange dye based differential scanning fluorimetry (reference value: -1.7 degreeC).

A word on the ΔTm: it is the shift of the melting midpoint relative to a reference. For orientation: inhibition means the share of the control response that was lost under treatment. By IC50 is commonly meant the point on the concentration scale where inhibition reaches its midpoint. The term solubility denotes how much of the substance goes into solution per volume.

The source made the active and inactive calls. The calls are words filed in the database; no cut-off is given here.

Speckle-type POZ protein (Homo sapiens), sequence (O43791 whole entry, the tested form may be a part): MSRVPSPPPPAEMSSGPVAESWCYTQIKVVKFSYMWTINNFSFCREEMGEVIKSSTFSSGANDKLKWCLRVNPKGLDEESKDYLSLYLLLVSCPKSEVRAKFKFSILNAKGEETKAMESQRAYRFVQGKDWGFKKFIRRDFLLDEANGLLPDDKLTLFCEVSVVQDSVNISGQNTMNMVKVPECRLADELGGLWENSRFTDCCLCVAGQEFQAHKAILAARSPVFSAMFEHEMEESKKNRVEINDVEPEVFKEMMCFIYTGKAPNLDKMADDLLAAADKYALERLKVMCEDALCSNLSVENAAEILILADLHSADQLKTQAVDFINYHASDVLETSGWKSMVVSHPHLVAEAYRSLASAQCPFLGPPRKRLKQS

With `Cc1cccn2c(=O)c3cc(C(=O)NCCCN4CCOCC4)c(=N)n(CCc4cccs4)c3nc12`, the figures for the ΔTm in [1] and in data set [6] were 3.2 °C and 5.1 °C, respectively. The inhibition at 30 µM stood at 90% in [2] and 82% in data set [3]. Further, the values for the 50% inhibitory concentration (IC50) in [4] and in [5] were 2.6 µM and 7.6 µM, respectively. Moreover, the inhibition entry in [7] was “Active”.
`Cc1cccn2c(=O)c3cc(C(=O)NCCCN4CCOCC4)c(=N)n(CCc4ccc(F)cc4)c3nc12`: the ΔTm was 2.5 °C in data set [1], 2.9 °C in data set [6] and 2 °C in data set [8]. For the same compound, the values for the inhibition at 30 µM in data set [2] and in data set [3] were 90% and 88%, respectively. In addition, the half-maximal inhibitory concentration (IC50) in data set [4] is 3.1 µM; in data set [5], 6.6 µM.
In the case of `COc1ccc(CCn2c(=N)c(C(=O)NCCCN3CCOCC3)cc3c(=O)n4cccc(C)c4nc32)cc1`, the ΔTm was 2.5 °C in data set [1], 3.6 °C in data set [6] and 2.7 °C in [8]. The inhibition at 30 µM worked out at 90% in data set [2] and 88% in data set [3]. Besides, the values for the IC50 in [4] and in [5] were 2.8 µM and 6.5 µM, respectively.
As for `Cc1cccn2c(=O)c3cc(C(=O)NCCCN4CCOCC4)c(=N)n(CCc4ccc(Br)cc4)c3nc12`, the thermal shift (ΔTm) is 2.3 °C in [1], 3.5 °C in data set [6] and 1.3 °C in data set [8]. The inhibition at 30 µM amounted to 89% in [2] and 96% in data set [3]. Also, the values for the IC50 in data set [4] and in data set [5] were 3 µM and 5 µM, respectively. In data set [9], the solubility was 5 to 10 µM. For the same compound, the inhibition result in data set [10] and in data set [11] was “Active” in each case.
Take `COc1ccc(CCNC(=O)c2cc3c(=O)n4cccc(C)c4nc3n(CCc3cccs3)c2=N)cc1`: the inhibition at 30 µM in data set [2] was found to be 87%; in data set [3], 75%. The concentration for half-maximal inhibition (IC50) worked out at 2.8 µM in [4] and 4.2 µM in [5]. Also, the solubility in data set [9] is 2.5 to 5 µM. The inhibition entry in data set [10], in data set [11] and in [7] was “Active” each time.
For `Cc1ccc(CCn2c(=N)c(C(=O)NCCCN3CCOCC3)cc3c(=O)n4cccc(C)c4nc32)cc1`, the ΔTm in data set [1] came out at 1.8 °C; in data set [6], 2.1 °C; in data set [8] it was 2 °C. The inhibition at 30 µM in [2] was determined as 91%; in [3], 94%. Also, the half-maximal inhibitory concentration (IC50) in [4] was 2.1 µM; in data set [5], 5.7 µM.
In the case of `Cc1cccn2c(=O)c3cc(C(=O)NCCCN4CCOCC4)c(=N)n(CCc4cccc(F)c4)c3nc12`, the ΔTm in data set [1] is 3.7 °C; in data set [6] it was 5.3 °C; in [8], 4 °C. Moreover, the values for the inhibition at 30 µM in [2] and in [3] were 89% and 92%, respectively. The half-inhibitory concentration (IC50) in data set [4] came to 2.4 µM; in data set [5], 4.6 µM. For the same compound, in data set [7], the inhibition result was “Active”.
Regarding `Cc1cccn2c(=O)c3cc(C(=O)NC4CCCCC4)c(=N)n(CCc4cccs4)c3nc12`, the thermal shift (ΔTm) in data set [1] and in data set [6] was 2.7 °C in each case. The inhibition at 30 µM in [2] and in data set [3] was 90% each time. Also, the IC50 turned out to be 6.3 µM in [4] and 5.9 µM in [5]. Moreover, in data set [7], the inhibition entry was “Active”.
Turning to `Cc1cccn2c(=O)c3cc(C(=O)NCCCN4CCOCC4)c(=N)n(CCCc4ccccc4)c3nc12`, the inhibition at 30 µM in [2] was 90%; in data set [3], 91%. Besides, the IC50 turned out to be 2.6 µM in data set [4] and 5.1 µM in data set [5].
On to `Cc1cccn2c(=O)c3cc(C(=O)NCCCN4CCOCC4)c(=N)n(CCc4ccc(Cl)cc4)c3nc12`, for which the ΔTm in data set [1] came to 2.4 °C; in data set [6], 3.5 °C. Further, the results for the inhibition at 30 µM in [2] and in data set [3] were 90% and 97%, respectively. Besides, the IC50 in [4] turned out to be 2.3 µM; in data set [5] it was 4 µM.
In the case of `Cc1cccn2c(=O)c3cc(C(=O)NCCc4ccccc4)c(=N)n(CCc4cccs4)c3nc12`, the shift in melting temperature (ΔTm) in data set [1] is 3.5 °C; in data set [6], 3.7 °C. The inhibition at 30 µM stood at 85% in data set [2] and 52% in [3]. The IC50 was 5 µM in data set [4] and 24.2 µM in data set [5].
Regarding `Cc1cccn2c(=O)c3cc(C(=O)NCc4cccnc4)c(=N)n(CCCN4CCOCC4)c3nc12`, the ΔTm in data set [12] was 0 °C; in data set [1] it was 0 °C; in data set [6] it was 0.2 °C; in data set [8], 0.3 °C; in data set [13] it was 0.3 °C. For the same compound, the IC50 in data set [4] and in [5] was greater than 50 µM in each case.
Turning to `Cc1cccn2c(=O)c3cc(C(=O)NCCCN4CCOCC4)c(=N)n(CCc4ccccc4)c3nc12`, the ΔTm in data set [1] was 2.8 °C; in data set [6] it was 4 °C; in data set [8] it was 3 °C. The inhibition at 30 µM in data set [2] was determined as 88%; in [3], 90%. The IC50 worked out at 2.7 µM in data set [4] and 5.8 µM in data set [5]. Besides, the solubility in data set [9] is 30 to 45 µM. In addition, the inhibition entry in data set [10] and in data set [11] was “Active” each time.
